Experimental data collected from several papers.
Compare with care: the assays were run in different laboratories.
Target: Ephrin type-A receptor 1 (EPHA1, Homo sapiens, UniProt P21709)
Residues used in one study (P21709 26-976): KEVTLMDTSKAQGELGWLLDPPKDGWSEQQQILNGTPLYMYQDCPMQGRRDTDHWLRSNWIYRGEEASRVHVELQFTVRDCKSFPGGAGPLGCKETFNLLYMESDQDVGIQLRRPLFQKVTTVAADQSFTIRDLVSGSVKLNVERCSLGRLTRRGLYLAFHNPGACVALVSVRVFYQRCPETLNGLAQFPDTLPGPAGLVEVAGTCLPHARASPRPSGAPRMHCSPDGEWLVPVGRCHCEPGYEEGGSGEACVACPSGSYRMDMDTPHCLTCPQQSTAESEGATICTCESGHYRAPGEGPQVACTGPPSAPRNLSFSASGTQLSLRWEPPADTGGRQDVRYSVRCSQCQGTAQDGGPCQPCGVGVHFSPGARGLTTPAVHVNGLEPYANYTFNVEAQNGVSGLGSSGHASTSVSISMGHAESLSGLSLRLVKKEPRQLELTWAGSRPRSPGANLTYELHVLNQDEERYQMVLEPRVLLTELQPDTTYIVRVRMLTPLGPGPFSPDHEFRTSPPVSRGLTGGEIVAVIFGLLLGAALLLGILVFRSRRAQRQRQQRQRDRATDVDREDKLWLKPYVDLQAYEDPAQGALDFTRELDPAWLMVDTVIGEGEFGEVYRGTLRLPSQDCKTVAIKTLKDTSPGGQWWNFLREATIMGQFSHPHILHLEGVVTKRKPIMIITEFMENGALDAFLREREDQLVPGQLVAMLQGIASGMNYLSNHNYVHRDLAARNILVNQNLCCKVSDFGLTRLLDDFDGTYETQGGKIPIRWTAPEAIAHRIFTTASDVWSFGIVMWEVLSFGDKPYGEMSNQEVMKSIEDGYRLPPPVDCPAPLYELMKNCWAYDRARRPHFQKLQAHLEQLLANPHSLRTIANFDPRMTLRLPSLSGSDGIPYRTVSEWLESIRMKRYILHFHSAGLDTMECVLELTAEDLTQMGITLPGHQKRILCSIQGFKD

Compound | test | conditions | remaining binding
CC(C)CC(=O)N1CCc2nc(-c3ccc(Br)cc3)nc(N(C)Cc3ccccc3)c2C1 | cell-free assay, competition with immobilised ligand | 0.1 µM | 100%
O=C(NCCCN1CCOCC1)c1ccc(Nc2nccc(-c3cc4ccccc4s3)n2)cc1 | binding, competition with immobilised ligand | 1 µM | 44%
Cc1nc(Cc2cccc(C(F)(F)F)c2)sc1-c1ccc(C(N)=O)nc1 | cell-free assay, competition with immobilised ligand | 1 µM | 81%
CNC(=O)[C@@H]1CC[C@@H](n2c(-c3ccc4cnccc4c3)nc3ccc(C(=O)NCc4cccc(C(N)=O)c4)cc32)C1 | binding, competition with immobilised ligand | 1 µM | 100%
C[C@@H]1CCN(c2nccc(-c3cnn4ncccc34)n2)C1 | binding | 1 µM | 100%
O=C(c1ccc(Nc2ncc(Cl)c(-c3cc4ccccc4s3)n2)cc1)N1CCC(N2CCCC2)CC1 | binding, competition with immobilised ligand | 1 µM | 16%
N[C@@H]1CCN(c2nccc(-c3cnn4ncccc34)n2)C1 | binding | 1 µM | 100%
CCN1CCN(Cc2ccc(C(=O)Nc3ccc(C)c(Oc4ccc5c(c4)CC(=O)N5)c3)cc2C(F)(F)F)CC1 | binding, competition with immobilised ligand | 1 µM | 77%
CC1CCCN1c1nccc(-c2cnn3ncccc23)n1 (centres unmarked) | binding | 1 µM | 96%
CCS(=O)(=O)c1cc2cc(C[C@@](O)(CC(C)(C)c3ccc(F)cc3C(N)=O)C(F)(F)F)[nH]c2cn1 | cell-free assay, competition with immobilised ligand | 1 µM | 99%
O=C(Nc1c[nH]nc1C(=O)NC1CCNCC1)c1cc(F)cc(F)c1 | binding, competition with immobilised ligand | 1 µM | 100%
CCC(=O)N[C@H]1CC[C@@H](C(=O)N(C)c2ccc(-c3nc4ccccc4o3)cc2)C1 | cell-free assay, competition with immobilised ligand | 1 µM | 100%
Nc1ncc2c(n1)-c1c([nH]c3ccc(C#CC4CC4)cc13)CCCC2 | binding, competition with immobilised ligand | 1 µM | 89%
COc1ccnn2ncc(-c3ccnc(N(C)C)n3)c12 | binding | 1 µM | 100%
CSc1cccnc1N1CCN(Cc2nc3ccccc3[nH]2)CC1 | cell-free assay, competition with immobilised ligand | 1 µM | 100%
O=C(c1ccc(Nc2nccc(-c3cc4ccccc4s3)n2)cc1)N1CCC(N2CCCC2)CC1 | binding, competition with immobilised ligand | 1 µM | 32%
CN(C)c1nccc(-c2cnc3ncccn23)n1 | binding | 1 µM | 93%
c1cncc(-c2cccc(Nc3nccc(NC4CCCCC4)n3)c2)c1 | binding, competition with immobilised ligand | 10 µM | 51%
CN(CCCC(F)(F)F)c1nccc(-c2cnn3ncccc23)n1 | binding | 1 µM | 76%
COc1ccc2cc(OCC3(C(=O)O)CN(C(=O)c4ccc(F)cc4)C3)ccc2c1 | cell-free assay, competition with immobilised ligand | 1 µM | 83%
